# Source: the array DNA melting data of Ke et al. (doi:10.1101/2024.01.08.574731)
# Tests used:
# [1] = folding enthalpy; higher = less favourable; fluorescence melt of hairpins on a sequencing array, two-state fit; details: sodium 0.088 M
# Summary of the method: (§1)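 Cy3 signals were normalised both to pre-quench Cy3 and to control constructs. They came from library hairpins carrying annealed Cy3 and quencher oligos on a sequenced MiSeq flow cell, imaged in 50 mM Na-HEPES pH 8.0, 25 mM NaCl, in 2.5 °C steps up to 60 °C. Bootstrapped two-state fits gave melting temperature and folding enthalpy, and four replicates were combined by inverse variance. Fitted temperatures were then raised by 9.35 °C to match UV melts.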
# [2] = melting temperature; fluorescence melt of hairpins on a sequencing array, two-state fit, raised by 9.35 °C to match UV melts; details: sodium 0.088 M
# Summary of the method: as §1
sequence,measurement,setting,value
GACGTAACGAAAGTTGTC (((..(((....)))))),folding enthalpy,[1],-25 kcal/mol
same,Tm,[2],37.5 °C
GACGCACGAAAGTGGGTC (((.(((....))).))),folding enthalpy,[1],-35.3 kcal/mol
same,Tm,[2],63.9 °C
GATCGTGTAAACGATC ((((((....)))))),folding enthalpy,[1],-42.2 kcal/mol
same,Tm,[2],66.5 °C
GTAGAGGCGAAAGCCTAC (((..(((....)))))),folding enthalpy,[1],-8.81 kcal/mol
same,Tm,[2],38 °C
GAAGCGGGAAACCGTTTC (((.(((....))).))),folding enthalpy,[1],-28.2 kcal/mol
same,Tm,[2],47.1 °C
GGTCTACGAAAGTAAACC (((.(((....))).))),folding enthalpy,[1],-26.2 kcal/mol
same,Tm,[2],39.3 °C
GATTAGCGAAAGCTCATC (((.(((....))).))),folding enthalpy,[1],-19.1 kcal/mol
same,Tm,[2],38.7 °C
GGACTCGAAAGAGGTTCC ((((((....)))..))),folding enthalpy,[1],-17.6 kcal/mol
same,Tm,[2],33.8 °C
GGTCTTCGAAAGAAACC (((.(((....)))))),folding enthalpy,[1],-18.4 kcal/mol
same,Tm,[2],32.9 °C
GTGCTAGGAAACTGGTAC ((.(.((....)).).)),folding enthalpy,[1],-18.9 kcal/mol
same,Tm,[2],32.6 °C
GACTCGGGAAACTGAGTC (((((.(....).))))),folding enthalpy,[1],-37.2 kcal/mol
same,Tm,[2],52.7 °C
GCGTAGCAACGC ((((....)))),folding enthalpy,[1],-9.68 kcal/mol
same,Tm,[2],61.4 °C
GAGCGCGAAAGCGGACTC ((((((....)))..))),folding enthalpy,[1],-13.7 kcal/mol
same,Tm,[2],52.3 °C
GTTGACGGAAACGTTGAC ((..(((....)))..)),folding enthalpy,[1],-25.4 kcal/mol
same,Tm,[2],37.5 °C
GCTACCGAAAGGTAAGC ((((((....))).))),folding enthalpy,[1],-35 kcal/mol
same,Tm,[2],53.2 °C
GATCTTGGTTAAGATC ((((((....)))))),folding enthalpy,[1],-30.5 kcal/mol
same,Tm,[2],43.7 °C
GAGGGCCCGAAAGGGCTC (((..(((....)))))),folding enthalpy,[1],-8.22 kcal/mol
same,Tm,[2],43.9 °C
GACGCCGAAAGGCAGTC ((((((....))).))),folding enthalpy,[1],-18.2 kcal/mol
same,Tm,[2],63.7 °C
GATTAGCGAAAGCTATC (((.(((....)))))),folding enthalpy,[1],-12.5 kcal/mol
same,Tm,[2],34.7 °C
GAAGTACGAAAGTATTC (((.(((....)))))),folding enthalpy,[1],-10.4 kcal/mol
same,Tm,[2],27.1 °C
GCCCACGAAAGTGCGGGC ((((((....)))..))),folding enthalpy,[1],-28.4 kcal/mol
same,Tm,[2],55 °C
GAACTCCGAAAGGACTTC (((.(((....))).))),folding enthalpy,[1],-19.5 kcal/mol
same,Tm,[2],29.7 °C
GCTCATGGAAACATAAGC (((.(((....))).))),folding enthalpy,[1],-18.2 kcal/mol
same,Tm,[2],32 °C
GCCAGGCGAAAGCGTCGC ((.(.((....)).).)),folding enthalpy,[1],-8.31 kcal/mol
same,Tm,[2],40.7 °C
GATCAGAAAACTGATC ((((((....)))))),folding enthalpy,[1],-29.2 kcal/mol
same,Tm,[2],43.6 °C
GATCTTGGTAAGATC ((((((...)))))),folding enthalpy,[1],-29 kcal/mol
same,Tm,[2],43.2 °C
CGCGGCCGGAAACGGGCG (((..(((....)))))),folding enthalpy,[1],-12.1 kcal/mol
same,Tm,[2],65.6 °C
GATCCGGGGGCGGATC ((((((....)))))),folding enthalpy,[1],-38.3 kcal/mol
same,Tm,[2],60.1 °C
GATCCCCTAGGGATC ((((((...)))))),folding enthalpy,[1],-38.4 kcal/mol
same,Tm,[2],64.4 °C
GTAAACGCGAAAGCGTAC (((..(((....)))))),folding enthalpy,[1],-8.26 kcal/mol
same,Tm,[2],35 °C
GAACCCCGAAAGGGTTC (((.(((....)))))),folding enthalpy,[1],-30.9 kcal/mol
same,Tm,[2],58.9 °C
GTACCGGGAAACCGGCAC ((.((((....)))).)),folding enthalpy,[1],-17.7 kcal/mol
same,Tm,[2],47.9 °C
GATCACCCAGGTGATC ((((((....)))))),folding enthalpy,[1],-35.7 kcal/mol
same,Tm,[2],61.6 °C
GTGCACGAAAGTGGCAC ((((((....))).))),folding enthalpy,[1],-25.1 kcal/mol
same,Tm,[2],59.4 °C
GTTACCGAAAGGTTAAAC ((((((....)))..))),folding enthalpy,[1],-9.83 kcal/mol
same,Tm,[2],30.6 °C
GATCCGGGTCGGATC ((((((...)))))),folding enthalpy,[1],-29.6 kcal/mol
same,Tm,[2],58.6 °C
GAATTAGGAAACCAATTC (((((.(....).))))),folding enthalpy,[1],-10.8 kcal/mol
same,Tm,[2],27.7 °C
GGTGATCGAAAGATGACC (((.(((....))).))),folding enthalpy,[1],-33.4 kcal/mol
same,Tm,[2],47.9 °C
GTTTCTCGAAAGAGTAAC (((.(((....))).))),folding enthalpy,[1],-26.7 kcal/mol
same,Tm,[2],38 °C
GATCGGTATTCCGATC ((((((....)))))),folding enthalpy,[1],-42 kcal/mol
same,Tm,[2],58.4 °C
GATGCCGCGAAAGCGATC (((..(((....)))))),folding enthalpy,[1],-7.36 kcal/mol
same,Tm,[2],28 °C
GCATGTTCGAAAGAATGC (((..(((....)))))),folding enthalpy,[1],-24 kcal/mol
same,Tm,[2],30.8 °C
GACATTACGAAAGTAGTC (((..(((....)))))),folding enthalpy,[1],-14.8 kcal/mol
same,Tm,[2],27.4 °C
GCTAAGGAAACTTAGC ((((((....)))))),folding enthalpy,[1],-24.6 kcal/mol
same,Tm,[2],52 °C
TAGTGGAAACACTA (((((....))))),folding enthalpy,[1],-14.9 kcal/mol
same,Tm,[2],40.9 °C
GCGACGCCGAAAGGCCGC (((..(((....)))))),folding enthalpy,[1],-19.1 kcal/mol
same,Tm,[2],58.1 °C
GCCAAACGAAAGTTAGGC (((.(((....))).))),folding enthalpy,[1],-29.5 kcal/mol
same,Tm,[2],54.9 °C
GAGTAAGGAAACTTACTC (((((((....))))))),folding enthalpy,[1],-43.1 kcal/mol
same,Tm,[2],52.1 °C
GTACGAGGAAACTCGCAC ((.((((....)))).)),folding enthalpy,[1],-19.8 kcal/mol
same,Tm,[2],42.4 °C
GCGCGTGGAAACACACGC (((.(((....))).))),folding enthalpy,[1],-34.1 kcal/mol
same,Tm,[2],57.4 °C
GTCGGCGAAAGCCTAGAC ((((((....)))..))),folding enthalpy,[1],-18.1 kcal/mol
same,Tm,[2],47.1 °C
GGACACACGAAAGTGTCC (((..(((....)))))),folding enthalpy,[1],-30.7 kcal/mol
same,Tm,[2],57.9 °C
GTATTCGAAAGAATCTAC ((((((....)))..))),folding enthalpy,[1],-10.7 kcal/mol
same,Tm,[2],33.3 °C
GCTAAGCCGAAAGGCAGC (((..(((....)))))),folding enthalpy,[1],-18.6 kcal/mol
same,Tm,[2],50 °C
GCCACGACGAAAGTCGGC (((..(((....)))))),folding enthalpy,[1],-10.2 kcal/mol
same,Tm,[2],44.1 °C
GATCCTTAGAGGATC ((((((...)))))),folding enthalpy,[1],-28.3 kcal/mol
same,Tm,[2],50 °C
GTCACTCGAAAGAGAGAC (((.(((....))).))),folding enthalpy,[1],-35.4 kcal/mol
same,Tm,[2],50.5 °C
GCTGGTCGAAAGACAAGC (((.(((....))).))),folding enthalpy,[1],-41.4 kcal/mol
same,Tm,[2],56.2 °C
GCGAGTTCGAAAGAACGC (((..(((....)))))),folding enthalpy,[1],-11.8 kcal/mol
same,Tm,[2],49.5 °C
GCGGTTTCCGC ((((...)))),folding enthalpy,[1],-29.4 kcal/mol
same,Tm,[2],60.5 °C
GGCACCGAAAGGTGCGCC ((((((....)))..))),folding enthalpy,[1],-6.18 kcal/mol
same,Tm,[2],66.1 °C
GCAGATGGAAACATCCGC ((.((((....)))).)),folding enthalpy,[1],-23.9 kcal/mol
same,Tm,[2],42.5 °C
GCTGGGCGAAAGCCGCGC ((..(((....)))..)),folding enthalpy,[1],-15.3 kcal/mol
same,Tm,[2],61.4 °C
GACGGCGAAAGCCAAGTC ((((((....)))..))),folding enthalpy,[1],-18.5 kcal/mol
same,Tm,[2],49 °C
GGTCGGGGAAACTCGGCC ((.((.(....).)).)),folding enthalpy,[1],-34 kcal/mol
same,Tm,[2],49.1 °C
GCATTAGCGAAAGCTTGC (((..(((....)))))),folding enthalpy,[1],-18.1 kcal/mol
same,Tm,[2],40 °C
GCGTGAGCACGC ((((....)))),folding enthalpy,[1],-12.7 kcal/mol
same,Tm,[2],62.6 °C
GATCTTTCAAAGATC ((((((...)))))),folding enthalpy,[1],-28.5 kcal/mol
same,Tm,[2],44.5 °C
GATCACGTCGTGATC ((((((...)))))),folding enthalpy,[1],-40.5 kcal/mol
same,Tm,[2],61.1 °C
